Source: ChEMBL document CHEMBL1126038, “3-(2-Carboxyindol-3-yl)propionic acid-based antagonists of the N-methyl-D-aspartic acid receptor associated glycine binding site” (J Med Chem, 1992)

Legend:
Glutamate NMDA receptor = assay: Ability to compete with [3H]glycine for strychnine-insensitive binding sites on rat cortical and hippocampal membrane; type: tissue-based, Hippocampus
Method in brief: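 Rat cortical plus hippocampal membranes, competing against [³H]glycine at strychnine-insensitive sites. Values are the mean of ≥2 experiments, with SE within 10-30% of the mean.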

[1] = target: Glutamate NMDA receptor (Rattus norvegicus) (UniProt P35439+Q00959+Q00960+Q00961+Q62645+Q8VHN2+Q9R1M7); assay: Ratio of the inhibitory activity against […] for rat cortical and hippocampal membrane glutamate binding site to [3H]glycine for rat cortical and hippocampal membrane binding site.; type: tissue-based; conditions: Hippocampus
[2] = Ability to compete with […] for rat cortical and hippocampal membrane glutamate binding site.; type: tissue-based, Hippocampus
Method in brief: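 Competition binding against [³H]CPP at the glutamate site, using rat cortical and hippocampal membranes. Values are means of two or more experiments, with standard errors ±10-30% of the mean.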

[3] = target: Glutamate receptor ionotropic, AMPA (Rattus norvegicus, UniProt P19490+P19491+P19492+P19493); assay: The compound was evaluated […] for the competitive binding against […] for rat cortical and hippocampal membrane glutamate binding site.
[4] = target: Glutamate receptor ionotropic, kainate; assay: The compound was evaluated […] for the competitive binding against [3H]kainate for rat cortical and hippocampal membrane glutamate binding site.
[5] = The compound was evaluated for the ability to compete with […] for rat cortical and hippocampal membrane glutamate binding site.; type: tissue-based, Hippocampus
Method in brief: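 Competition binding against [³H]CPP at the glutamate site, using rat cortical and hippocampal membranes. […] Values are means of two or more experiments, with standard errors ±10-30% of the mean.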

[6] = target: Glutamate receptor ionotropic, NMDA 1 (Rattus norvegicus, UniProt P35439); assay: The compound was evaluated for the ability to compete with [3H]glycine for strychnine-insensitive binding sites on rat cortical and hippocampal membrane; type: tissue-based, Hippocampus
Method in brief: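 Rat cortical plus hippocampal membranes, competing against [³H]glycine at strychnine-insensitive sites. […] Values are the mean of ≥2 experiments, with SE within 10-30% of the mean.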

Mus musculus [7] = assay: The compound was evaluated in vivo for the anticonvulsant activity in audiogenic seizure model (intraperitoneal), for 2 hr drug pretreatment time; type: functional; conditions: ip
Method in brief: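 Male DBA/2J audiogenic-susceptible mice (groups of 6-8) got test compound in methylcellulose, with saline controls by the same route. A 110 dB (12 KHz) sound was given for 30 s. Absence of tonic hindlimb extension counted as protection. ED50 was reported.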

Mus musculus [8] = assay: The compound was evaluated in vivo for the anticonvulsant activity in quinolinic acid seizure model (intracerebroventricular), for 5 min drug pretreatment time; type: functional; conditions: central
Method in brief: (§1)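 Mice got test compound in distilled water with a few drops of Tween (1 mL/kg) at set times before icv quinolinic acid (7.7 μg in 5 μL saline). Clonic-tonic seizures were watched for 15 min, and non-convulsing mice counted as protected.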

Mus musculus [9] = assay: The compound was evaluated in vivo for the anticonvulsant activity in quinolinic acid seizure model (intravenous), for 5 min drug pretreatment time; type: functional; method in brief: as §1
Mus musculus [10] = assay: The compound was evaluated in vivo for the anticonvulsant activity in quinolinic acid + probenecid seizure model (intravenous), for 5 min drug pretreatment time; type: functional
Method in brief: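 Quinolinic acid seizure in mice: probenecid 200 mg/kg ip given 30 min before the test compound. Test compound in distilled water with Tween (1 mL/kg), then icv quinolinic acid (7.7 μg in 5 μL saline). Mice were watched 15 min for clonic-tonic seizures.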

Mus musculus [11] = assay: The compound was evaluated in vivo for the anticonvulsant activity in quinolinic acid seizure model (intraperitoneal), for 2 hr drug pretreatment time; type: functional; conditions: ip; method in brief: as §1

Structure (SMILES) | IC50 (Glutamate NMDA receptor) | Ratio [1] | IC50 [2] | also measured
O=C(O)c1cc2ccccc2[nH]1 [INDOLE-2-CARBOXYLIC ACID] | – | 40 | 4200 µM | –
O=C(O)c1cc(=O)c2ccccc2[nH]1 [TRANSTORINE] | – | – | 71 µM | –
O=C(O)CCc1c(C(=O)O)[nH]c2c1ccc1ccccc12 | > 100 µM | – | – | –
O=C(O)CCc1c(C(=O)O)[nH]c2cccc(Cl)c12 | – | 10 | 60 µM | –
COc1cc(C(=O)O)nc2ccccc12 | – | – | – | IC50 [5]: > 100 µM; IC50 [6]: > 100 µM
O=C(O)CCc1c(C(=O)O)[nH]c2cccc([N+](=O)[O-])c12 | 75 µM | – | – | –
O=C(O)CCc1c(C(=O)O)[nH]c2c(Cl)cccc12 | > 100 µM | > 1 | > 1000 µM | –
O=C(O)CCc1c(C(=O)O)[nH]c2ccc3ccccc3c12 | > 100 µM | – | – | –
O=C(O)CCc1cc(C(=O)O)nc2ccccc12 | > 100 µM | – | > 100 µM | –
CS(=O)(=O)Nc1ccc2c(CCC(=O)O)c(C(=O)O)[nH]c2c1 | > 100 µM | – | – | –
O=C(O)c1cc2c(Cl)cc(Cl)cc2[nH]1 | – | > 150 | > 1000 µM | –
O=C(O)CCc1c(C(=O)O)[nH]c2cc(Oc3ccccc3)ccc12 | > 1000 µM | – | – | –
COc1cc(OC)c2c(CCC(=O)O)c(C(=O)O)[nH]c2c1 | > 100 µM | – | – | –

Further lines, with some results ahead:

IC50 (Glutamate NMDA receptor) | Ratio [1] | IC50 [2] | Structure (SMILES) | also measured
0.143 µM | 80 | 12 µM | O=C(O)c1cc(O)c2c(Cl)cc(Cl)cc2n1 | –
2.5 µM | – | – | O=C(O)CCc1c(C(=O)O)[nH]c2cc([N+](=O)[O-])ccc12 | –
23 µM | 2 | 25 µM | O=C(O)CCc1c(C(=O)O)[nH]c2ccc(Cl)cc12 | –
45 µM | > 2 | > 100 µM | Cn1c(C(=O)O)c(CCC(=O)O)c2c(Cl)cc(Cl)cc21 | –
12 µM | 1.6 | 16 µM | O=C(O)CSc1c(C(=O)O)[nH]c2ccccc12 | –
13 µM | 11 | 141 µM | COc1ccc2c(CCC(=O)O)c(C(=O)O)[nH]c2c1 | –
0.1 µM | – | – | O=C(O)CSc1c(C(=O)O)[nH]c2cc(Cl)cc(Cl)c12 | IC50 [3]: > 100 µM; IC50 [4]: > 100 µM
8 µM | – | – | O=C(O)CCc1c(C(=O)O)[nH]c2cc(C(F)(F)F)ccc12 | –
2 µM | 140 | 283 µM | O=C(O)CCc1c(C(=O)O)[nH]c2cc(Cl)ccc12 | –
4 µM | – | – | O=C(O)CCc1c(C(=O)O)[nH]c2cc(F)cc(F)c12 | –
17 µM | 3 | 51 µM | O=C(O)CCc1c(C(=O)O)[nH]c2cccc(F)c12 | –
13 µM | – | – | O=C(O)CCc1c(C(=O)O)[nH]c2cccc(C(F)(F)F)c12 | –
0.17 µM | 2100 CPP/GLY | 358 µM | O=C(O)CCc1c(C(=O)O)[nH]c2cc(Cl)cc(Cl)c12 | IC50 [3]: 273 µM; ED50 (Mus musculus [7]): 100 mg/kg; ED50 (Mus musculus [8]): 1.5 µg; IC50 [4]: 418 µM; ED50 (Mus musculus [9]): > 50 mg/kg; ED50 (Mus musculus [10]): 50 mg/kg; ED50 (Mus musculus [11]): 256 mg/kg
27 µM | 1 | 34 µM | O=C(O)CCc1c(C(=O)O)[nH]c2ccccc12 | –
5 µM | – | – | O=C(O)CCc1c(C(=O)O)[nH]c2cc(F)ccc12 | –
25 µM | 28 | 710 µM | O=C(O)COc1cc(C(=O)O)nc2ccccc12 | –
